Source: ChEMBL document CHEMBL4725355, “Design, Synthesis, and Preclinical Evaluation of 3-Methyl-6-(5-thiophenyl)-1,3-dihydro-imidazo[4,5-b]pyridin-2-ones as Selective GluN2B Negative Allosteric Modulators for the Treatment of Mood Disorders” (J Med Chem, 2020)

Legend:
[1] = (§1) Ratio of Cmax in Sprague-Dawley rat at 500 mg/kg, po administered via gavage after 24 hrs using nanosuspension formulation by LC-MS/MS analysis to EC70 for ex vivo receptor occupancy at GluN2B in po dosed Sprague-Dawley rat assessed as 3-[3H] 1-(azetidin-1-yl)-2-[6-(4-fluoro-3-methyl-phenyl)pyrrolo[3,2-b]pyridin-1-yl]-ethanone labelling; assay type: ADME, organism-based
[2] = Cmax in Sprague-Dawley rat at 1000 mg/kg, po administered via gavage after 24 hrs using HPMC formulation by LC-MS/MS analysis; assay type: ADME, organism-based; design: route oral, dose 1000 mg/kg, time 24 hrs; conditions: in vivo
Procedure, shortened: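 Single oral gavage dose to male Sprague Dawley rats, 3 per dose level. Vehicles were a standard suspension in 5% HPMC (125, 250, 500 or 1000 mg/kg) or a nanosuspension (API:polymer 4:1), with stock diluted in vehicle on the day of dosing (100, 250 or 500 mg/kg). Blood was sampled at time points from 0.5 to 24 h.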

[3] = Ex vivo receptor occupancy at GluN2B in Sprague-Dawley rat assessed as 3-[3H] 1-(azetidin-1-yl)-2-[6-(4-fluoro-3-methyl-phenyl)pyrrolo[3,2-b]pyridin-1-yl]-ethanone labelling at 3 mg/kg, po measured after 6 hrs by autoradiography; assay type: functional
Procedure, shortened: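 Rats dosed orally at 3 mg/kg in 20% HP-β-CD; brains taken at 0.5, 2 and 6 h. Ex vivo autoradiography of brain slices with the ³H pyrrolo[3,2-b]pyridine GluN2B tracer. Labelling expressed relative to matching brain areas of vehicle-treated animals; n=2, ± SEM.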

[4] = Negative allosteric modulation of human GluN1a/GluN2A receptor expressed in CHO cells assessed as inhibition of glutamate and glycine-induced calcium flux preincubated for 5 mins followed by glutamate and glycine addition and measured after 5 mins by calcium 5 dye based FLIPR assay; assay type: cell-based
Procedure, shortened: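 Tet-On CHO T-Rex cells expressing hGluN1a with GluN2A, 2B, 2C or 2D, plated at 20,000 cells/well and induced 24 h before the assay in the presence of ketamine. Cells loaded 1 h at room temperature with Calcium 5 dye, pH 7.4 HEPES buffer. Compound added 5 min, then glutamate (~EC80) plus 10 µM glycine for 5 min; FLIPR fluorescence normalized to control wells. Three independent runs in duplicate (two for some).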

[5] = Cmax in monkey at 0.5 mg/kg, po by LC-MS/MS analysis; assay type: ADME, organism-based, Macaca mulatta; design: route oral, dose 0.5 mg/kg; conditions: rhesus monkey, in vivo
[6] = as §1, with “HPMC” for “nanosuspension”; assay type: ADME, organism-based

Ratio [1]: 26
Cmax [2]: 7010 ng/mL
IC50 [4]: > 10 µM
Cmax [5]: 167 ng/mL
Ratio [6]: 9
Structure (SMILES): Cn1c(=O)n(CC(=O)N2CCC2)c2cc(-c3ccc(C(F)(F)F)s3)cnc21
Occ [3]: 31%
